Experimental data reported in ChEMBL document CHEMBL4340565, “First-generation structure-activity relationship studies of 2,3,4,9-tetrahydro-1H-carbazol-1-amines as CpxA phosphatase inhibitors” (Bioorg Med Chem Lett, 2019).
The source made the active and inactive calls. The rule behind the calls is not given here.

Legend:
[1] = Inhibition of CpxA in Escherichia coli harboring lacZ reporter gene assessed as activation of CpxR incubated for 5 hrs by beta-galactosidase assay
Summary of the method: (§1)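 Read-out is a CpxR-responsive lacZ reporter in a modified E. coli strain, measured as beta-galactosidase activity. Where potency is given it is an EC50. Values are mean ± SEM of at least three separate experiments, each run in triplicate. Compounds showing cytotoxicity or general stress-response activation were not scored.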

Escherichia coli [2] = assay: Inhibition of CpxA phosphatase activity in Escherichia coli assessed as increase in the ratio of CpxR-P to CpxR at 10 uM incubated for 5 hrs by densitometric method
Summary of the method: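 Wild-type and ΔcpxA E. coli were grown in medium with 0.4% glucose, with 0 or 10 μM compound. CpxR phosphorylation was resolved by Phos-Tag gel and Western blot. His6CpxR incubated with 0 or 20 mM acetyl phosphate served as a marker. The CpxR-P:CpxR ratio was quantified by densitometry, as average and standard deviation of 5 independent experiments.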

[3] = Drug uptake in Escherichia coli BW25113 harboring tolC deletion mutant at 16 to 128 ug/ml incubated for 1 to 40 mins by UHPLC-Q/TOF analysis; format: ADME
Summary of the method: (§2)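 Isogenic E. coli strains: wild-type efflux or TolC-deficient (efflux-deficient), each with or without an arabinose-induced large outer-membrane pore (hyperporinated). Cells were incubated with increasing compound concentrations. Intracellular accumulation was measured by mass spectrometry after 1 and 40 min.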

[4] = Drug uptake in Escherichia coli BW25113 at 16 to 128 ug/ml incubated for 1 to 40 mins by UHPLC-Q/TOF analysis; format: ADME; summary of the method: as §2
Escherichia coli [5] = assay: Inhibition of CpxA in Escherichia coli harboring lacZ reporter gene assessed as activation of CpxR up to 80 uM incubated for 5 hrs by beta-galactosidase assay; summary of the method: as §1
[6] = Drug uptake in Escherichia coli BW25113 attTn7::mini-Tn7T-Kmrr-araC-ParaBAD-fhuAdeltaCdelta4L at 16 to 128 ug/ml incubated for 1 to 40 mins by UHPLC-Q/TOF analysis; format: ADME; summary of the method: as §2
[7] = Drug uptake in Escherichia coli BW25113 deltatolCygiBCattTn7::mini-Tn7T-Kmr-araC-ParaBAD-fhuAdeltaCdelta4L at 16 to 128 ug/ml incubated for 1 to 40 mins by UHPLC-Q/TOF analysis; format: ADME; summary of the method: as §2

Structure (SMILES)	EC50 ([1]; read-out: EC50) [µM]	other results
O=[N+]([O-])c1ccc2[nH]c3c(c2c1)CCCC3	> 160	
N[C@@H]1CCCc2c1[nH]c1ccc(F)cc21	3.5	inhibition (Escherichia coli [2]): Active
CC(N)c1cc2cc(Br)ccc2[nH]1 (stereo not given)	44.2	
N[C@H]1CCCc2c1[nH]c1ccc(F)cc21	> 100	
N[C@@H]1CCCc2c1[nH]c1cc(F)c(F)cc21	1.1	
NCc1cc2cc(F)ccc2[nH]1	79.5	
Fc1ccc2[nH]c3c(c2c1)CCCC3		Drug uptake [3]: Not Active; Drug uptake [4]: Active
OC1CCCc2c1[nH]c1ccccc21 (stereo not given)	> 100	
CC(C)[C@@H](N)C(=O)Nc1ccc(F)c(F)c1		inhibition (Escherichia coli [5]): inactive
CC(C)[C@@H](N)C(=O)Nc1ccc(F)cc1		inhibition (Escherichia coli [5]): inactive
CCC(C)[C@@H](N)C(=O)Nc1ccc(F)cc1 (stereo not given in full)		inhibition (Escherichia coli [5]): inactive
C[C@@H](N)C(=O)Nc1ccc(F)c(F)c1		inhibition (Escherichia coli [5]): inactive
C[C@@H](N)C(=O)Nc1ccc(F)cc1		inhibition (Escherichia coli [5]): inactive
N[C@H](Cc1ccccc1)C(=O)Nc1ccc(F)cc1		inhibition (Escherichia coli [5]): inactive
NC1CCCc2c1[nH]c1ccc(Cl)cc21 (racemic)	10.9	
NC1CCCc2c1[nH]c1cc(C(F)(F)F)ccc21 (racemic)		EC50 [1]: Nd(Toxic)
Cc1ccc2[nH]c3c(c2c1)CCCC3N (racemic)	34.1	

Structure (SMILES)	EC50 ([1]; read-out: EC50) [µM]	other results
NC1CCCc2c1[nH]c1ccc(C(=O)O)cc21 (racemic)	> 100	
NC1CCCc2c1[nH]c1ccc(Br)cc21 (racemic)		EC50 [1]: Nd(Toxic)
COc1ccc2[nH]c3c(c2c1)CCCC3N (racemic)	> 100	
COC(=O)c1ccc2[nH]c3c(c2c1)CCCC3N (racemic)	> 100	
NC1CCCc2c1[nH]c1ccc(S(N)(=O)=O)cc21 (racemic)	> 100	
NC1CCCc2c1[nH]c1c(F)cccc21 (racemic)	56.8	
NC1CCCc2c1[nH]c1cccc(C(F)(F)F)c21 (racemic)	> 100	
NC1CCCc2c1[nH]c1c(C(F)(F)F)cccc21 (racemic)	> 100	
NC1CCCc2c1[nH]c1cc(F)c(F)cc21 (racemic)	2.7	
NC1CCCc2c1[nH]c1ccc(F)cc21 (racemic)	7.7	Drug uptake [3]: Active; Drug uptake [4]: Active; Drug uptake [6]: Active; Drug uptake [7]: Active
NC1CCCc2c1[nH]c1cccc(F)c21 (racemic)	65.9	
NC1CCCc2c1[nH]c1cc(F)ccc21 (racemic)	11.9	
NC1CCCc2c1[nH]c1ccc([N+](=O)[O-])cc21 (racemic)	24.8	inhibition (Escherichia coli [2]): Active
NC1CCCc2c1[nH]c1ccc(C(F)(F)F)cc21 (racemic)	23.1	
N#Cc1ccc2[nH]c3c(c2c1)CCCC3N (racemic)	> 100	
NC1CCCc2c1[nH]c1ccccc21 (racemic)	30.2	
